According to ChEMBL document CHEMBL1165904, “Design, synthesis and 3D-QSAR of beta-carboline derivatives as potent antitumor agents” (Eur J Med Chem, 2010):

Experiments:
Format in all cases: functional, cell-based
[1] = tested on: HepG2; experiment: Cytotoxicity against human HepG2 cells by MTT assay
Method in brief: (§1)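 Tumour cells cultured in RPMI-1640 with 10% (v/v) fetal calf serum plus penicillin and streptomycin, at 37 °C, humidified 5% CO2. Compounds from DMSO stocks; final DMSO in medium 2% (v/v) or lower. Assay in 96-well microtitre cultures with MTT staining. IC50 taken as concentration causing 50% growth inhibition relative to untreated cells.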

[2] = tested on: HeLa; experiment: Cytotoxicity against human HeLa cells by MTT assay; method in brief: as §1
[3] = tested on: Bel-7402; experiment: Cytotoxicity against human Bel7402 cells by MTT assay; method in brief: as §1
[4] = tested on: BGC-823; experiment: Cytotoxicity against human BGC823 cells by MTT assay; method in brief: as §1
[5] = tested on: MCF7; experiment: Cytotoxicity against human MCF7 cells by MTT assay; method in brief: as §1

| Compound | IC50 ([1]; read-out: IC50) | IC50 ([1]; read-out: pIC50 (converted)) | IC50 [2] | IC50 [3] | IC50 [4] | IC50 [5] |
| --- | --- | --- | --- | --- | --- | --- |
| CCCCOc1ccc2c3ccnc(C)c3n(CC(C)C)c2c1 | 12.1 µM | 12 µM | 20.8 µM | 42.5 µM | 12.1 µM | 7.2 µM |
| CCOC(=O)c1cc2c3ccccc3n(Cc3ccc(F)cc3)c2cn1 | > 200 µM |  | > 200 µM | > 200 µM | > 200 µM | > 200 µM |
| O=C(NCCO)c1cc2c3ccccc3n(Cc3ccc(F)cc3)c2cn1 | > 200 µM |  | > 200 µM | > 200 µM | > 200 µM | > 200 µM |
| COc1ccc2c(c1)[nH]c1c(C)[n+](Cc3ccccc3)ccc12 | 54.6 µM | 55 µM | 77.6 µM | 64.2 µM | 67.4 µM | 76.2 µM |
| CCCCn1c2ccccc2c2cc(CO)nc(C)c21 | 128 µM | 129 µM | 100 µM | 122 µM | 127 µM | 107 µM |
| CCCCn1c2ccccc2c2cc(C=O)nc(C)c21 | 143 µM | 145 µM | 169 µM | 123 µM | > 200 µM | 154 µM |
| CCCCn1c2ccccc2c2cc(C(=O)NCCO)nc(-c3cc(OC)c(OC)c(OC)c3)c21 |  |  | > 200 µM | > 200 µM |  | 105 µM |
| Cc1nccc2c3ccc(OCc4ccccc4)cc3n(CC(C)C)c12 | 22.2 µM | 22.4 µM | 50.5 µM | 26.8 µM | 36 µM | 54.1 µM |
| Cc1nccc2c3ccc(OC(C)C)cc3n(CCCc3ccccc3)c12 | 14.6 µM | 14.5 µM | 48.6 µM | 36.2 µM | 16.3 µM | 45.3 µM |
| CCCC[n+]1ccc2c(c1)[nH]c1ccccc12 | 94 µM | 93.3 µM | 130 µM | 302 µM | 326 µM | 338 µM |
| c1ccc(C[n+]2ccc3c(c2)[nH]c2ccccc23)cc1 | 77.3 µM | 77.6 µM | 85.4 µM | 65.1 µM | 91.8 µM | 91.3 µM |
| CCOc1ccc2c3ccnc(C)c3n(CC)c2c1 | 68.9 µM | 69.2 µM | 30.7 µM | 27.4 µM | 57.1 µM | 14.4 µM |
| CCn1c2cc(OCc3c(F)c(F)c(F)c(F)c3F)ccc2c2ccnc(C)c21 | 236 µM | 234 µM | 258 µM | 241 µM | 238 µM | 103 µM |
| CCCCn1c2cc(OCC)ccc2c2ccnc(C)c21 | 43.3 µM | 43.7 µM | 32.1 µM | 36.1 µM | 37.2 µM | 12 µM |
| CCCCn1c2cc(OC(C)C)ccc2c2ccnc(C)c21 | 30.2 µM | 30.2 µM | 21.2 µM | 26.8 µM | 19.1 µM | 19.5 µM |
| CCCCCCCCCCOc1ccc2c3ccnc(C)c3n(CCCC)c2c1 | 127 µM | 126 µM | 106 µM | 18.8 µM | 28.4 µM | 62.7 µM |
| Cc1c2[nH]c3ccccc3c2cc[n+]1CCCc1ccccc1 | 33 µM | 33.1 µM | 49.8 µM | 20.5 µM | 3.5 µM | 23.8 µM |
| c1ccc(CCC[n+]2ccc3c(c2)[nH]c2ccccc23)cc1 | 44.6 µM | 44.7 µM | 44.3 µM | 24.6 µM | 7.1 µM | 5.7 µM |
| CCn1c2cc(O)ccc2c2ccnc(C)c21 | 134 µM | 135 µM | 70.3 µM | 165 µM | 160 µM | 106 µM |
| Cc1c2[nH]c3ccccc3c2cc[n+]1Cc1ccccc1 | 69.5 µM | 69.2 µM | 69.2 µM | 74 µM | 77.4 µM | 89.2 µM |
| O=C(NCCO)c1cc2c3ccccc3n(CCCc3ccccc3)c2cn1 | > 200 µM |  | > 200 µM | > 200 µM | > 200 µM | > 200 µM |
| OCc1cc2c3ccccc3n(Cc3ccc(F)cc3)c2cn1 | > 200 µM |  | > 200 µM | > 200 µM | > 200 µM | > 200 µM |
| CCCCn1c2ccccc2c2cc(C(=O)NCCN)ncc21 | 82.9 µM | 83.2 µM | 26.9 µM | 115 µM | 53.2 µM | 18.5 µM |
| CCn1c2cc(OCc3c(F)c(F)c(F)c(F)c3F)ccc2c2cc[n+](Cc3ccccc3)c(C)c21 | 1.6 µM | 1.58 µM | 0.93 µM | 4 µM | 4.6 µM | 5.7 µM |

| Compound | IC50 ([1]; read-out: IC50) | IC50 ([1]; read-out: pIC50 (converted)) | IC50 [2] | IC50 [3] | IC50 [4] | IC50 [5] |
| --- | --- | --- | --- | --- | --- | --- |
| CCCCOc1ccc2c3cc[n+](Cc4ccccc4)c(C)c3n(CC(C)C)c2c1 | 1.8 µM | 1.82 µM | 2.6 µM | 5.3 µM | 6.8 µM | 5.3 µM |
| Cc1c2c(cc[n+]1Cc1ccccc1)c1ccc(OCc3ccccc3)cc1n2CC(C)C | 1.9 µM | 1.91 µM | 12.4 µM | 5 µM | 5.2 µM | 3.9 µM |
| Cc1nccc2c3ccc(OCc4ccccc4)cc3n(CCCc3ccccc3)c12 | 15.7 µM | 15.8 µM | 72.6 µM | 29.4 µM | 19.5 µM | 63.3 µM |
| Cc1nccc2c3ccc(OCc4c(F)c(F)c(F)c(F)c4F)cc3n(CCCc3ccccc3)c12 | 147 µM | 148 µM | 73.5 µM | 18.6 µM | 7.88 µM | 38.7 µM |
| Cc1nccc2c3ccc(O)cc3n(CCCc3ccccc3)c12 | 28.3 µM | 28.2 µM | 45.3 µM | 35.1 µM | 29.9 µM | 34.5 µM |
| CCCCn1c2cc(O)ccc2c2ccnc(C)c21 | 81.5 µM | 81.3 µM | 89.8 µM | 69.5 µM | 90.2 µM | 46.9 µM |
| CCOC(=O)c1cc2c([nH]c3ccccc32)c(-c2cc(OC)c(OC)c(OC)c2)n1 | 167 µM | 166 µM | > 200 µM | > 200 µM | > 200 µM | 123 µM |
| CCCCn1c2ccccc2c2cc(C(=O)NCCCCCCN)ncc21 | 95.8 µM | 95.5 µM | 53 µM | 58.5 µM | 110 µM | 42.8 µM |
| CCCCn1c2ccccc2c2cc(C(=O)NCCO)nc(C)c21 | 140 µM | 141 µM | 80.4 µM | 90.6 µM | 45 µM | 97.3 µM |
| CCCCn1c2ccccc2c2cc(C(=O)NCCN)nc(C)c21 | 21.9 µM | 21.9 µM | 13.3 µM | 56 µM | 17.3 µM | 7.5 µM |
| O=C(NCCO)c1cc2c3ccccc3n(Cc3ccccc3)c2cn1 | > 200 µM |  | > 200 µM | > 200 µM | > 200 µM | > 200 µM |
| NCCCCCCNC(=O)c1cc2c3ccccc3n(Cc3ccccc3)c2cn1 | 58.7 µM | 58.9 µM | 24.2 µM | 56.8 µM | 34.8 µM | 54.1 µM |
| CCCCn1c2ccccc2c2cc(C(=O)OCC)nc(-c3cc(OC)c(OC)c(OC)c3)c21 | > 200 µM |  | > 200 µM | > 200 µM |  | > 200 µM |
| CCCCn1c2ccccc2c2cc(C(=O)O)nc(-c3cc(OC)c(OC)c(OC)c3)c21 | 208 µM | 209 µM | 166 µM | 187 µM | 36.2 µM | 115 µM |
| CCCCOc1ccc2c3ccnc(C)c3n(CCCC)c2c1 | 15.5 µM | 15.5 µM | 17.4 µM | 69.9 µM | 15.8 µM | 17.3 µM |
| O=Cc1cc2c3ccccc3n(Cc3ccc(F)cc3)c2cn1 | > 200 µM |  | > 200 µM | > 200 µM | > 200 µM | > 200 µM |
| CCCCCCCCOc1ccc2c3cc[n+](Cc4ccccc4)c(C)c3n(CCCc3ccccc3)c2c1 | 3.9 µM | 3.89 µM | 2.2 µM | 2 µM | 3.9 µM | 5.3 µM |
| CCOc1ccc2c3cc[n+](Cc4ccccc4)c(C)c3n(CC)c2c1 | 14.3 µM | 14.5 µM | 2.2 µM | 12.6 µM | 9.2 µM | 8.1 µM |
| CCCCCCCCOc1ccc2c3ccnc(C)c3n(CCCc3ccccc3)c2c1 | 105 µM | 105 µM | 69.6 µM | 21.8 µM | 17.4 µM | 45.9 µM |
| NCCNC(=O)c1cc2c3ccccc3n(Cc3ccccc3)c2cn1 | 104 µM | 105 µM | 42.8 µM | 51.7 µM | 11.9 µM | 51.6 µM |
| CCOC(=O)c1cc2c([nH]c3ccccc32)c(C)[n+]1Cc1ccccc1 | 53 µM | 52.5 µM | 101 µM | 56.2 µM | 55.3 µM | 44.9 µM |
| Cc1nccc2c3ccc(O)cc3n(CC(C)C)c12 | 116 µM | 115 µM | 68.3 µM | 114 µM | 140 µM | 96.9 µM |
| Cc1nc(C(=O)NCCN)cc2c3ccccc3n(Cc3ccccc3)c12 | 34.8 µM | 34.7 µM | 11 µM | 53.6 µM | 20.3 µM | 4.7 µM |
